Measurements from ChEMBL document CHEMBL1134143, “Studies towards the next generation of antidepressants. Part 1: Indolylcyclohexylamines as potent serotonin reuptake inhibitors” (Bioorg Med Chem Lett, 2001).

How the values were obtained:
[1] = molecular target: Sodium-dependent serotonin transporter (Rattus norvegicus, UniProt P31652); assay: In vitro for its binding affinity for serotonin transporter RB5-HT-T in rat cortical membranes; type: cell membranes
How it was run: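 Serotonin transporter affinity (RB5-HT-T). Compound tested at six concentrations in triplicate. Ki calculated from IC50 by Cheng–Prusoff and given as the mean of 2–3 experiments.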

[2] = molecular target: T1, 5-hydroxytryptamine receptor 1A (Homo sapiens) (UniProt P08908); assay: Binding affinity for 5-hydroxytryptamine 1A receptor was determined by incubating human 5-hydroxytryptamine 1A receptor transfected CHO cells with [3H]8-OH-DPAT; type: cell-based; design: concentration or dose not given beside the values; settings: concentration not given here
T1 sequence (whole entry): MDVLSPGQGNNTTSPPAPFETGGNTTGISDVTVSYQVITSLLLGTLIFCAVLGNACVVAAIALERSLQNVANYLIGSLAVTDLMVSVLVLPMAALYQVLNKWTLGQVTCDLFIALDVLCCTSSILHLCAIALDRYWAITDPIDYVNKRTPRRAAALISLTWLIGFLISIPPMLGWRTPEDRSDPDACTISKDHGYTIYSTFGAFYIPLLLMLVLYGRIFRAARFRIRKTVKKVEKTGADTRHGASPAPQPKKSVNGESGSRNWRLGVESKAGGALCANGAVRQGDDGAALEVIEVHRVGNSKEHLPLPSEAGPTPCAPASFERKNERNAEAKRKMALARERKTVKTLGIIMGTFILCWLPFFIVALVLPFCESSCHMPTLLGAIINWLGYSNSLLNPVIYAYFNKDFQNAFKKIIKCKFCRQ
How it was run: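 Displacement of [3H]-8-OH-DPAT binding in CHO cells transfected with human 5-HT1A receptors. Test compound at six concentrations, triplicate wells per experiment. IC50 converted to Ki (Cheng–Prusoff) and reported as the mean of 2–3 independent experiments.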

[3] = molecular target: Adrenergic receptor alpha-1 (Rattus norvegicus) (UniProt P15823+P23944+P43140); assay: In vitro inhibition of [3H]prazosin binding to rat Alpha-1 adrenergic receptors on cortical membranes at 1 uM.; type: cell membranes; settings: Membrane
[4] = molecular target: T2, Adrenergic receptor alpha-1 (Rattus norvegicus, UniProt P15823+P23944+P43140); assay: Binding affinity at Alpha-1 adrenergic receptors on rat cortical membranes by [3H]prazosin displacement.
T2 sequence (P15823 whole entry): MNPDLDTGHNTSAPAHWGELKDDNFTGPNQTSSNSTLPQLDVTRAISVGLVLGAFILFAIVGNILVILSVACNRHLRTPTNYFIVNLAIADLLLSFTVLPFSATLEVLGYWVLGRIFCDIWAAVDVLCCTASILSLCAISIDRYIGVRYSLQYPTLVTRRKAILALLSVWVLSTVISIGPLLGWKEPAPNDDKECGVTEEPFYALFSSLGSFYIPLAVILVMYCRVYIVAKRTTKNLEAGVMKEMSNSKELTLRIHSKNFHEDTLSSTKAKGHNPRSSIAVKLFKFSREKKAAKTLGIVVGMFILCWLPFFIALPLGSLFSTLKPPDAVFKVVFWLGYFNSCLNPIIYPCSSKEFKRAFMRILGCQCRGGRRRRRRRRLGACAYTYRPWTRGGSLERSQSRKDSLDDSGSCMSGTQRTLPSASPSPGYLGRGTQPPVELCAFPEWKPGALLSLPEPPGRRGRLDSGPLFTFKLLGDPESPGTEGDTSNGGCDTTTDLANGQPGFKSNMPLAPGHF
T2 sequence (P23944 whole entry): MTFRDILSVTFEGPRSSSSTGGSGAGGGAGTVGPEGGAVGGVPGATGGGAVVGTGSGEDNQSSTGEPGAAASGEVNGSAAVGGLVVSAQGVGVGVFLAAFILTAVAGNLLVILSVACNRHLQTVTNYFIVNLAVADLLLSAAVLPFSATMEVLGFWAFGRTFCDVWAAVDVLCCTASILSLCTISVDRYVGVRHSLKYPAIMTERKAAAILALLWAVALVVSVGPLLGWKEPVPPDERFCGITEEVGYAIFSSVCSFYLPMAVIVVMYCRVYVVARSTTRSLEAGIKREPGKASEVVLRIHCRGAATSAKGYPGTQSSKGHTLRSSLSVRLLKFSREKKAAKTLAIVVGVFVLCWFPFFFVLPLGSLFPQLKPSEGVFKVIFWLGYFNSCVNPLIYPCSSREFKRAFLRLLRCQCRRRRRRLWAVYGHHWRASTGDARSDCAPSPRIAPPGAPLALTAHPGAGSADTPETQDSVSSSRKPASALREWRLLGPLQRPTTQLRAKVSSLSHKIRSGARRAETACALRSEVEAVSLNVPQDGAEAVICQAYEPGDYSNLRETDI
T2 sequence (P43140 whole entry): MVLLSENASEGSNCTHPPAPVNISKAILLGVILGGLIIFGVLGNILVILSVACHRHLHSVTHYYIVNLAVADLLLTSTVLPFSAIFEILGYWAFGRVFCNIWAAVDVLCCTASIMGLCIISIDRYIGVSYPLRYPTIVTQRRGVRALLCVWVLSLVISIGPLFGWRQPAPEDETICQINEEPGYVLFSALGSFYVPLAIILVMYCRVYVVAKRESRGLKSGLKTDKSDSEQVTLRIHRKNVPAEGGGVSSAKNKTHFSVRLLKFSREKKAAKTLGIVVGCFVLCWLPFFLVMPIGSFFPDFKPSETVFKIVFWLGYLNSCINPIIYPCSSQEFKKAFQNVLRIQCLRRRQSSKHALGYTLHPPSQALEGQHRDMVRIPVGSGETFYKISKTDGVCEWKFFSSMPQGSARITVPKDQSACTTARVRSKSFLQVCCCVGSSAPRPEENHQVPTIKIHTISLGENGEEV
How it was run: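 Rat cortical membranes incubated with [3H]-prazosin and test compound. Six concentrations per experiment, each run in triplicate; Ki derived from IC50 by the Cheng–Prusoff method and given as the mean of 2–3 experiments.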

Sodium-dependent serotonin transporter, sequence (P31652 whole entry): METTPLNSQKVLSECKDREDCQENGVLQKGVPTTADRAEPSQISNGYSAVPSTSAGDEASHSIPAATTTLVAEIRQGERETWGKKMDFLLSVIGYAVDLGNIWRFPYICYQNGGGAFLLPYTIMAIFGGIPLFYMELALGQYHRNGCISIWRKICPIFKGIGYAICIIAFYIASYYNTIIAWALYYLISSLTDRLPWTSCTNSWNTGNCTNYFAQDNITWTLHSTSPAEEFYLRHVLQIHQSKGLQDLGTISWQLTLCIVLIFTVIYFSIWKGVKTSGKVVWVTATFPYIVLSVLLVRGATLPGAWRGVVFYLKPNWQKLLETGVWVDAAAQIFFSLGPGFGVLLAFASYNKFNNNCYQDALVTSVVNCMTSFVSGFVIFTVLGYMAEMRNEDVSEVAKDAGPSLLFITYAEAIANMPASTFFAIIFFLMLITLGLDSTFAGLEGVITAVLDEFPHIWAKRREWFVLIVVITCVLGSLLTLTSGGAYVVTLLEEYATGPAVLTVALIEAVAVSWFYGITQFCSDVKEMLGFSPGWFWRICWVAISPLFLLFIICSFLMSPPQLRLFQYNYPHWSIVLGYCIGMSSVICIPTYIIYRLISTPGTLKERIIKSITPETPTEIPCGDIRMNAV

Row | SMILES | Ki [1] [nM] | inhibition [2] [%] | inhibition [3] [%] | Ki [4] [nM]
1 | COc1cccc2c1CCN([C@H]1CC[C@H](c3c[nH]c4ccc(C#N)cc43)CC1)C2 | 12 | 47 | – | –
2 | COc1cccc2c1CN([C@H]1CC[C@@H](c3c[nH]c4ccc(C#N)cc43)CC1)CC2 | 1.01 | 14 | – | –
3 | COc1cccc2c1CN([C@H]1CC[C@H](c3c[nH]c4ccc(C#N)cc43)CC1)CC2 | 7.5 | 46 | – | –
4 | N#Cc1ccc2[nH]cc([C@H]3CC[C@@H](N4CCc5ccccc5C4)CC3)c2c1 | 1.23 | 0 | – | 337
5 | COc1ccc2c(c1)CCN([C@H]1CC[C@H](c3c[nH]c4ccc(C#N)cc43)CC1)C2 | 8 | 74 | – | 228
6 | N#Cc1ccc2[nH]cc([C@H]3CC[C@@H](N4CCCCC4)CC3)c2c1 | 22 | 0 | 3 | –
7 | N#Cc1ccc2[nH]cc([C@H]3CC[C@H](N4CCCCC4)CC3)c2c1 | 152 | 0 | 14 | –
8 | Fc1ccc2[nH]cc(CCCN3CCc4ccccc4C3)c2c1 | – | 48 | – | –
9 | COc1ccc2c(c1)CCN(CCCc1c[nH]c3ccc(F)cc13)C2 | – | – | – | 58
10 | N#Cc1ccc2[nH]cc(C3=CCC(N4CCCCC4)CC3)c2c1 (configuration not stated) | 178 | 0 | 10 | –
11 | COc1ccc2c(c1)CN([C@H]1CC[C@H](c3c[nH]c4ccc(C#N)cc43)CC1)CC2 | 12 | 48 | – | 113
12 | N#Cc1ccc2[nH]cc([C@H]3CC[C@H](N4CCc5ccccc5C4)CC3)c2c1 | 10 | 10 | – | 88
13 | COc1ccc2c(c1)CCN([C@H]1CC[C@@H](c3c[nH]c4ccc(C#N)cc43)CC1)C2 | 0.1 | 21 | 11 | –
14 | COc1cccc2c1CCN([C@H]1CC[C@@H](c3c[nH]c4ccc(C#N)cc43)CC1)C2 | 0.61 | 7 | – | –
15 | COc1ccc2c(c1)CN([C@H]1CC[C@@H](c3c[nH]c4ccc(C#N)cc43)CC1)CC2 | 0.8 | 26 | 11 | –

Second part, led by results:

Row | Ki [1] [nM] | inhibition [2] [%] | inhibition [3] [%] | SMILES | Ki [4] [nM]
16 | 855 | 0 | 21 | c1ccc(CN[C@H]2CC[C@@H](c3c[nH]c4ccccc43)CC2)cc1 | –
17 | 1.54 | 41 | 32 | N#Cc1ccc2[nH]cc(C3=CCC(NCCc4ccccc4)CC3)c2c1 (configuration not stated) | –
18 | 1.98 | 0 | 56 | N#Cc1ccc2[nH]cc([C@H]3CC[C@H](NCCc4ccccc4)CC3)c2c1 | –
19 | 7.5 | 0 | 40 | N#Cc1ccc2[nH]cc([C@H]3CC[C@@H](NCCc4ccccc4)CC3)c2c1 | –
20 | 7.5 | 15 | 17 | N#Cc1ccc2[nH]cc([C@H]3CC[C@@H](NCc4ccccc4)CC3)c2c1 | –
21 | 107 | 32 | 64 | c1ccc(CN[C@H]2CC[C@H](c3c[nH]c4ccccc43)CC2)cc1 | –
22 | 3.13 | 87 | 27 | N#Cc1ccc2[nH]cc(C3=CCC(NCc4ccccc4)CC3)c2c1 (configuration not stated) | –
23 | 16 | 11 | 8 | Fc1ccc2[nH]cc([C@H]3CC[C@H](NCc4ccccc4)CC3)c2c1 | –
24 | 25 | 37 | 28 | N#Cc1ccc2[nH]cc([C@H]3CC[C@H](NCc4ccccc4)CC3)c2c1 | –
25 | 21 | 3 | 9 | Fc1ccc2[nH]cc([C@H]3CC[C@@H](NCc4ccccc4)CC3)c2c1 | –
